The source of these data is ChEMBL document CHEMBL3046326, “Screening of dialkoxybenzenes and disubstituted cyclopentene derivatives against the cabbage looper, Trichoplusia ni, for the discovery of new feeding and oviposition deterrents” (J Agric Food Chem, 2007).

The subject of assay [1] is Trichoplusia ni. As to the kind of experiment: Oviposition deterrent activity against adult female Trichoplusia ni (cabbage looper) moths introduced along with male moths into oviposition cage containing compound pretreated cabbage leaves assessed as eggs laying on the leaf disks at 0.25% after 48 hr by oviposition choice bioassay. The assay is classed as functional. The procedure, abridged: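 Choice test with moths from larvae reared on normal diet from neonate to pupation. Pupae were sexed and held separately until emergence. Cabbage leaves were treated with test substance at 0.25% or left as control, and eggs per leaf were counted after 48 h. ODI = [(C − T)/(C + T)] × 100 from egg numbers on control and treated leaves.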

In assay [2] the test system is Trichoplusia ni. As to the kind of experiment: Feeding deterrent activity against freshly molted third-instar larval stage of Trichoplusia ni (cabbage looper) after 3 to 5 hr by leaf disk choice bioassay. The assay is classed as functional, organism-based. The procedure, abridged:
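Choice test: freshly molted third instar larvae, starved 4–5 h, offered two leaf disks, one painted on each side with 10 µL test solution and one with carrier solvent only. Twenty-five larvae per treatment. Ended when ~50% of the control disk was eaten (normally 3–5 h). Consumed areas measured. DC50 derived by linear regression of at least four concentrations (3.12–25 µg/cm²).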

Assay [3] deals with Trichoplusia ni. As to the kind of experiment: Toxicity against third-instar larval stage of Trichoplusia ni (cabbage looper) assessed as mortality at 0.25% measured after 24 hr by contact toxicity bioassay. The assay is classed as functional. The procedure, abridged: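 Third-instar larvae were sprayed directly with test solution at 0.25% in filter-paper-lined Petri dishes. They were then moved to dishes holding a small piece of artificial diet. Mortality was scored 24 h after spraying. The test applied only to compounds giving >50% feeding deterrence at 50 µg/cm².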

The subject of assay [4] is Trichoplusia ni. As to the kind of experiment: Feeding deterrent activity against freshly molted third-instar larval stage of Trichoplusia ni (cabbage looper), Trichoplusia ni at 50 ug/cm'2 after 3 to 5 hr by leaf disk choice bioassay. The class given is functional. The procedure, abridged: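 Leaf disk choice with freshly molted third instar larvae starved 4–5 h. One disk was painted on each side with 10 µL solution giving 50 µg/cm², the other with carrier solvent. Twenty-five larvae per treatment, stopped at ~50% control disk consumption (3–5 h). Deterrence = [(C − T)/(C + T)] × 100 from consumed areas; mean ± SE, Tukey's test p < 0.05.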

Assay [5] deals with Trichoplusia ni. As to the kind of experiment: Toxicity against third-instar larval stage of Trichoplusia ni (cabbage looper) assessed as mortality measured after 24 hr by contact toxicity bioassay. The assay is classed as functional. The procedure, abridged:
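Third-instar larvae were hand-sprayed directly with test solutions in filter-paper-lined Petri dishes, then moved to dishes holding a small piece of artificial diet. Mortality was recorded at 24 h.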

The next assay relates to Helicoverpa zea. As to the kind of experiment: Larvicidal activity against Helicoverpa zea (corn earworm) assessed as growth inhibition at 3 mM/kg relative to control by chronic feeding bioassay. The conditions noted are these: read-out: GI. The assay is classed as functional.

`CCOc1ccc(OCC)cc1` [1,4-DIETHOXYBENZENE]: the Activity in the assay on Trichoplusia ni [1] was 74.7%; in the assay on Trichoplusia ni [4], 80.8%. The compound also had a DC50 in the assay on Trichoplusia ni [2] of 25.9 microg/cm2. The mortality in the assay on Trichoplusia ni [3] is recorded as 100%. The LC50 with Trichoplusia ni [5] came out at 0.03%.

Take `CCCCCOc1ccc(OCC)cc1` [1-ethoxy-4-pentoxybenzene]: the Activity in the assay on Trichoplusia ni [1] is listed as 56.6%; in the assay with Trichoplusia ni [4], 90.7%. The compound further showed a DC50 with Trichoplusia ni [2] of 23.4 microg/cm2. In addition, the mortality with Trichoplusia ni [3] is 96.8%. Further, the LC50 in the assay with Trichoplusia ni [5] is 0.03%.

With `CCOc1ccccc1OCCC(C)C` [1-isopentoxy-2-ethoxybenzene], the Activity in the assay with Trichoplusia ni [1] turned out to be 29.4%; with Trichoplusia ni [4], 66.9%. Further, the DC50 in the assay with Trichoplusia ni [2] came out at 32.5 microg/cm2. In the assay on Trichoplusia ni [3], the mortality amounted to 10%.

Consider `COc1ccccc1OCCC(C)C` [1-isopentoxy-2-methoxybenzene], for which the Activity in the assay on Trichoplusia ni [1] was found to be 29.4%; with Trichoplusia ni [4] it was 66.9%. The DC50 with Trichoplusia ni [2] was 32.5 microg/cm2. For the same compound, the mortality with Trichoplusia ni [3] is 10%.

Regarding `CCCCCOc1ccccc1OCCC(C)C` [1-isopentoxy-2-pentoxybenzene], the Activity in the assay on Trichoplusia ni [1] stood at 29.4%; in the assay on Trichoplusia ni [4], 66.9%. The compound also came in with a DC50 in the assay on Trichoplusia ni [2] of 32.5 microg/cm2. In addition, in the assay with Trichoplusia ni [3], the mortality was determined as 10%.

As to `CCOc1cccc(OCCC(C)C)c1` [1-isopentyloxy-3-ethoxybenzene], the Activity in the assay with Trichoplusia ni [1] worked out at 35.7%; in the assay with Trichoplusia ni [4], 82.6%. In addition, the DC50 with Trichoplusia ni [2] turned out to be 19.8 microg/cm2. The mortality in the assay on Trichoplusia ni [3] was determined as 20.8%.

As to `COc1cccc(OCCC(C)C)c1` [1-isopentyloxy-3-methoxybenzene], the Activity in the assay on Trichoplusia ni [1] is 35.7%; in the assay on Trichoplusia ni [4], 82.6%. In the assay on Trichoplusia ni [2], the DC50 is 19.8 microg/cm2. Besides, the mortality in the assay with Trichoplusia ni [3] is 20.8%.

Take `CCCCCOc1cccc(OCCC(C)C)c1` [1-isopentyloxy-3-pentoxybenzene]: the Activity in the assay on Trichoplusia ni [1] turned out to be 35.7%; in the assay on Trichoplusia ni [4] it was 82.6%. Besides, the DC50 with Trichoplusia ni [2] came out at 19.8 microg/cm2. In the assay on Trichoplusia ni [3], the mortality amounted to 20.8%.

Take `CCOc1ccc(OCCC(C)C)cc1` [1-isopentyloxy-4-ethoxybenzene]: the Activity came to 22.9% in the assay with Trichoplusia ni [1] and 100% in the assay on Trichoplusia ni [4]. In addition, the DC50 with Trichoplusia ni [2] turned out to be 5.8 microg/cm2. For the same compound, the mortality in the assay with Trichoplusia ni [3] worked out at 18.8%.

In the case of `COc1ccc(OCCC(C)C)cc1` [1-isopentyloxy-4-methoxybenzene], the Activity was determined as 22.9% in the assay with Trichoplusia ni [1] and 100% with Trichoplusia ni [4]. Also, the DC50 in the assay with Trichoplusia ni [2] is recorded as 5.8 microg/cm2. The mortality in the assay on Trichoplusia ni [3] is reported as 18.8%.

As to `CCCOc1ccc(OCCC(C)C)cc1` [1-isopentyloxy-4-propoxybenzene], the Activity turned out to be 22.9% with Trichoplusia ni [1] and 100% with Trichoplusia ni [4]. In addition, the DC50 in the assay on Trichoplusia ni [2] was found to be 5.8 microg/cm2. The mortality with Trichoplusia ni [3] is recorded as 18.8%.

For the compound `CCOc1cccc(OC)c1` [1-methoxy-3-ethoxybenzene], the values for the Activity in the assay on Trichoplusia ni [1] and in the assay on Trichoplusia ni [4] were 70.2% and 54.8%, respectively. In the assay on Trichoplusia ni [2], this compound had a DC50 of 61.5 microg/cm2. Besides, the mortality with Trichoplusia ni [3] was 16.7%.

Take `CCCCCOc1cccc(OC)c1` [1-methoxy-3-pentoxybenzene]: the results for the Activity in the assay with Trichoplusia ni [1] and in the assay with Trichoplusia ni [4] were 70.2% and 54.8%, respectively. In the assay on Trichoplusia ni [2], this compound came in with a DC50 of 61.5 microg/cm2. In addition, the mortality in the assay with Trichoplusia ni [3] is given as 16.7%.

Consider `CCCOc1cccc(OC)c1` [1-methoxy-3-propoxybenzene], for which the Activity with Trichoplusia ni [1] was found to be 70.2%; in the assay on Trichoplusia ni [4], 54.8%. In the assay on Trichoplusia ni [2], this compound had a DC50 of 61.5 microg/cm2. For the same compound, the mortality in the assay on Trichoplusia ni [3] is on record as 16.7%.

On to `CCOc1ccc(OC)cc1` [1-methoxy-4-ethoxybenzene], for which the Activity is on record as 6% in the assay on Trichoplusia ni [1] and 80.2% in the assay with Trichoplusia ni [4]. In the assay on Trichoplusia ni [2], this compound came in with a DC50 of 34.6 microg/cm2. The mortality in the assay on Trichoplusia ni [3] worked out at 23.3%. Also, the LC50 in the assay on Trichoplusia ni [5] was 0.03%.

Consider `CCCCCOc1ccc(OC)cc1` [1-methoxy-4-pentoxybenzene], for which the Activity in the assay with Trichoplusia ni [1] was 6%; with Trichoplusia ni [4], 80.2%. This compound showed a DC50 in the assay on Trichoplusia ni [2] of 34.6 microg/cm2. The mortality in the assay with Trichoplusia ni [3] came out at 23.3%.

Turning to `CCCOc1ccc(OC)cc1` [1-methoxy-4-propoxybenzene], the Activity in the assay with Trichoplusia ni [1] is 6%; with Trichoplusia ni [4], 53.4%. In the assay on Trichoplusia ni [2], this compound had a DC50 of 34.6 microg/cm2. The mortality with Trichoplusia ni [3] was 23.3%.

Turning to `CCCCOc1ccccc1OCCC` [1-propoxy-2-butoxybenzene], the Activity in the assay on Trichoplusia ni [1] was determined as 31.7%; in the assay with Trichoplusia ni [4], 100%. Moreover, in the assay with Trichoplusia ni [2], the DC50 is recorded as 19.4 microg/cm2. Also, the mortality with Trichoplusia ni [3] was found to be 13.8%.

For the compound `CCCCCOc1ccccc1OCCC` [1-propoxy-2-pentoxybenzene], the Activity in the assay on Trichoplusia ni [1] is 31.7%; with Trichoplusia ni [4], 100%. In the assay with Trichoplusia ni [2], this compound came in with a DC50 of 19.4 microg/cm2. The mortality in the assay on Trichoplusia ni [3] is listed as 13.8%.

On to `CCCCCOc1cccc(OCCC)c1` [1-propoxy-3-pentoxybenzene], for which the Activity with Trichoplusia ni [1] was 2.7%; in the assay with Trichoplusia ni [4] it was 98%. Besides, in the assay on Trichoplusia ni [2], the DC50 was determined as 21.5 microg/cm2. For the same compound, in the assay on Trichoplusia ni [3], the mortality was determined as 50%.

Consider `CCCCCOc1ccc(OCCC)cc1` [1-propoxy-4-pentoxybenzene], for which the Activity turned out to be 9.6% in the assay with Trichoplusia ni [1] and 53.4% in the assay with Trichoplusia ni [4]. For the same compound, in the assay on Trichoplusia ni [2], the DC50 worked out at 39.7 microg/cm2. In addition, in the assay with Trichoplusia ni [3], the mortality is on record as 53.1%.

As for `CCCOc1cccc(OCCC(C)C)c1` [3-PROPOXY-1-ISOPENTOXYBENZENE], the Activity in the assay with Trichoplusia ni [1] is reported as 35.7%; with Trichoplusia ni [4] it was 82.6%. Besides, the DC50 with Trichoplusia ni [2] stood at 19.8 microg/cm2. For the same compound, in the assay on Trichoplusia ni [3], the mortality came to 20.8%.

With `CCCOc1ccc(OCC)cc1` [4-ETHOXY-1-PROPOXYBENZENE], the Activity is given as 56.6% in the assay with Trichoplusia ni [1] and 53.4% in the assay on Trichoplusia ni [4]. In the assay with Trichoplusia ni [2], the DC50 came to 23.4 microg/cm2. The mortality in the assay with Trichoplusia ni [3] is recorded as 96.8%. The LC50 in the assay with Trichoplusia ni [5] amounted to 0.03%.

As to `C=C1C(=O)O[C@@H]2[C@H]1CC[C@H](C)[C@]1(O)C=CC(=O)[C@@]21C` [PARTHENIN], the inhibition of growth at 3000 µM with Helicoverpa zea worked out at 59%.

Broadly, the mortality is the share of the test organisms that died.
